The nature of experiment [1]: Inhibition of alcohol dehydrogenase.
Experiment [2] concerns the target T1, NAD-dependent protein deacetylase sirtuin-1 (Homo sapiens) (UniProt Q96EB6).
T1 sequence (whole entry): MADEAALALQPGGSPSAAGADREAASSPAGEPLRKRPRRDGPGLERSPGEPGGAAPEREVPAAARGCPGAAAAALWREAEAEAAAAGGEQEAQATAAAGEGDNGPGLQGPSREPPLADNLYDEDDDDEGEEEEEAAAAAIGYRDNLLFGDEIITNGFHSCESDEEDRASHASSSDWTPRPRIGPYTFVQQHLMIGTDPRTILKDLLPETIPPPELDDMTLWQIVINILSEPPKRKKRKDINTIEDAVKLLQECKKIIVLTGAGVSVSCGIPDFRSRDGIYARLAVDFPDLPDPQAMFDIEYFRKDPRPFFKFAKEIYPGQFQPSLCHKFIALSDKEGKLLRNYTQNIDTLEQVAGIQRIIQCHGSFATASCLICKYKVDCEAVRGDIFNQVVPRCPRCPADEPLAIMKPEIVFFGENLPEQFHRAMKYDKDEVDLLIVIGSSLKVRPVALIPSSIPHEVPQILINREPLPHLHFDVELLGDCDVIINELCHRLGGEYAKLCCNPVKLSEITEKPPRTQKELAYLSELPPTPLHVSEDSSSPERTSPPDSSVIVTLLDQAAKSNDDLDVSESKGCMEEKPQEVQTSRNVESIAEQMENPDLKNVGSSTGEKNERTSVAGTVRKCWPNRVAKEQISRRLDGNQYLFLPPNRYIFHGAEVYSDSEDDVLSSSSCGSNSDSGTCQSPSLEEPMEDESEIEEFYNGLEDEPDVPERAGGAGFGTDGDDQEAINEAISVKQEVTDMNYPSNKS
Put plainly: Inhibition of SIRT1.

The target of experiment [3] is Poly(ADP-ribose) glycohydrolase (Homo sapiens) (UniProt Q86W56). Put plainly: Inhibition of PARG using [alpha-32P]ADP-ribose polymers at 500 uM after 5 mins by TRAP assay.
For experiment [4] the target is unchanged. Put plainly: Inhibition of PARG using [alpha-32P]ADP-ribose polymers up to 500 uM after 5 mins by TRAP assay.
For experiment [5], the target named is Poly [ADP-ribose] polymerase 1 (Homo sapiens, UniProt P09874). The experiment is described as follows: Inhibition of PARP-1 using [32P]-NAD+ after 15 mins.
The target of experiment [6] is PARP 1, 2 and 3 (Homo sapiens) (UniProt P09874+Q9Y6F1+Q9UGN5). Put plainly: Inhibition of PARP in human SCC25 cells assessed as inhibition of MNNG-induced NAD(H) depletion at 1 mM preincubated for 5 mins before MNNG challenge measured after 30 mins. It is filed as cell-based. As to conditions: SCC-25. An outline of the steps:
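SCC-25 cells (90% confluent, 35 mm dishes) pretreated 5 min with compound, then 5 μg/mL MNNG for 30 min; HClO4 extraction, KOH/KH2PO4 neutralization; NAD by enzymatic cycling (alcohol dehydrogenase, phenazine ethosulfate, MTT, 37°C 30 min), A570; normalized to cell protein.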

In experiment [7] the target is Poly(ADP-ribose) glycohydrolase (Homo sapiens) (UniProt Q86W56). Put plainly: Inhibition of PARG in human SCC25 cells assessed as inhibition of MNNG-induced poly(ADP-ribose) formation at 1 mM after 20 mins by chemiluminescent ELISA. The format is cell-based. As to conditions: SCC-25. In a few lines: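 SCC-25 cells at 90% confluence in 35 mm dishes; 5 μg/mL MNNG used to induce PAR; lysed in buffer with 1% SDS; ADP-ribose polymers quantified by chemiluminescent ELISA (kit protocol, minor changes); PAR normalized to cell count.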
On the technique in general: In an ELISA, binding on a coated surface is turned into a signal by an enzyme label.

For experiment [8] the target is unchanged. As to conditions: SCC-25, 1 mM.
Experiment [9] shares this target. As to conditions: SCC-25, 1 mM. This is another data set of the same source.
The target is the same in experiment [10]. As to conditions: SCC-25, 1 mM. The source holds these as a separate data set.
Experiment [11] can be described thus: Selectivity ratio of IC50 for PARP-1 to IC50 for PARG.

Activity calls are given as the source filed them. The calls are words filed in the database; no cut-off is given here.

Sequence of Poly [ADP-ribose] polymerase 1 (P09874 whole entry): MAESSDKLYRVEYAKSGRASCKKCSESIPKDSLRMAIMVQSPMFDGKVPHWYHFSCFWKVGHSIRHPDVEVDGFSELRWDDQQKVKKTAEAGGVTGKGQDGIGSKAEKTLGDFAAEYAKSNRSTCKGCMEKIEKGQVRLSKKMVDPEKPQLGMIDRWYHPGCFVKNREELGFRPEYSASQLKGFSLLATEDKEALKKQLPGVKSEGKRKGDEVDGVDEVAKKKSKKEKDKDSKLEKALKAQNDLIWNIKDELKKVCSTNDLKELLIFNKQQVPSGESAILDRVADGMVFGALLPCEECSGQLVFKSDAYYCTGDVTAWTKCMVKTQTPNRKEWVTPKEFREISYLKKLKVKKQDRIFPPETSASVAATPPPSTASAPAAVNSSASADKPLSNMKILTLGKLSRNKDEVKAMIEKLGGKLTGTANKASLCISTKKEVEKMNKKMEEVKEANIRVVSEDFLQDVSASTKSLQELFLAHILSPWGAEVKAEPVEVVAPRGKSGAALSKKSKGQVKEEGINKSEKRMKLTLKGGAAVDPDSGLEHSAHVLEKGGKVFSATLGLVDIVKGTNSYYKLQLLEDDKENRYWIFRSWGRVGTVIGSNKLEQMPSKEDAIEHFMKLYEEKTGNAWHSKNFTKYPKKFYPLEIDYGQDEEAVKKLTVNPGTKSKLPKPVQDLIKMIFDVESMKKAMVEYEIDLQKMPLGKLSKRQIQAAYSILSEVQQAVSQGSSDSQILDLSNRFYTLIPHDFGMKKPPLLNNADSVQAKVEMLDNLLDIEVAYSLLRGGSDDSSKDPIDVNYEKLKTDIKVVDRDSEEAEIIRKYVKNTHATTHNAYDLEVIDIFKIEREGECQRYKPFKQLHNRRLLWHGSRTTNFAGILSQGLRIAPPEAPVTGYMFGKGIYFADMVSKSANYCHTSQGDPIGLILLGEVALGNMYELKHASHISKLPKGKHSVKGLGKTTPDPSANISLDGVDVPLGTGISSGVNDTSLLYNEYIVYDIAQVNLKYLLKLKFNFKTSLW
Sequence of Poly(ADP-ribose) glycohydrolase (Homo sapiens) (Q86W56 whole entry, looked up): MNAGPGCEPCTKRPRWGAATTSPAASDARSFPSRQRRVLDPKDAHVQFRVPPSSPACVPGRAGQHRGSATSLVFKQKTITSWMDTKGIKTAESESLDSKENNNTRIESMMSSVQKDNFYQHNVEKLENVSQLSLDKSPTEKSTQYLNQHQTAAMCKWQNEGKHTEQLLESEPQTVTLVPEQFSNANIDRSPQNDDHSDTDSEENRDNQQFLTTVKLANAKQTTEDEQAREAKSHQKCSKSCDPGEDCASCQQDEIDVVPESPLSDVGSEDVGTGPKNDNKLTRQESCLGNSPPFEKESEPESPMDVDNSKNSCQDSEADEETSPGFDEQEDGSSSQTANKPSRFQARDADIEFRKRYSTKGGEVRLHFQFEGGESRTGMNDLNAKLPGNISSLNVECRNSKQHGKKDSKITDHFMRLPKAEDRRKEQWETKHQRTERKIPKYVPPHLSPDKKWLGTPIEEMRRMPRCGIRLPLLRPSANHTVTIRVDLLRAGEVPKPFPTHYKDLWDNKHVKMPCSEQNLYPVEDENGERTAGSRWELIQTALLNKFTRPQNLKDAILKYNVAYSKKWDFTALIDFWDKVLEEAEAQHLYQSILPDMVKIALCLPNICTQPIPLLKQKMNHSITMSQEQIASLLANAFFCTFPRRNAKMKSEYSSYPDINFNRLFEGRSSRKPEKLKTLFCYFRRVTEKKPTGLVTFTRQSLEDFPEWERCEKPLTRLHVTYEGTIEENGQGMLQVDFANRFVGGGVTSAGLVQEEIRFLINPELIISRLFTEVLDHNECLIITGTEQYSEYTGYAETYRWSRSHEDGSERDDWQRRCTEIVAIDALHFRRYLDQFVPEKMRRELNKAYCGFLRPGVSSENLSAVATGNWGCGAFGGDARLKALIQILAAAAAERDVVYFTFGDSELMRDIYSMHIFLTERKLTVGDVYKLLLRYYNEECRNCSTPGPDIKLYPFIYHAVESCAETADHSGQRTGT

On to `O=C(Nc1ccc(Oc2ccc3ccccc3c2)c(Cl)c1)c1cc(Cl)ccc1O`, for which the inhibition result in experiment [1] and in experiment [2] was “inactive” in each case.
Turning to `O=C(Nc1ccccc1)c1cc(Cl)cc(Cl)c1O`, the inhibition result in experiment [1] and in [2] was “inactive” in each case. In addition, the inhibition (in general, the change of the read-out against control, counted positive when it falls) in experiment [3] is less than 10%.
As for `Oc1c(Cl)cc(Cl)cc1/C=N/c1ccc(Oc2ccc3ccccc3c2)c(Cl)c1`, the inhibition result in experiment [4], in [1] and in experiment [2] was “inactive” throughout.
Take `O=C(Nc1ccccc1Cl)c1cc(Cl)cc(Cl)c1O`: in experiment [5], the IC50 (as a rule, the point on the concentration scale where inhibition reaches its midpoint) is 500 µM. Besides, the inhibition entry in experiment [1] and in experiment [2] was “inactive” each time. The molecule further showed an inhibition in [3] of 10%.
`O=C(Nc1ccc(O)c(Cl)c1)c1cc(Cl)cc(Cl)c1O`: the inhibition entry in experiment [1] and in [2] was “inactive” in each case. In [3], this molecule displayed an inhibition of less than 10%.
In the case of `NC(=O)c1ccccc1` [BENZAMIDE], the 50% inhibitory concentration (IC50) in experiment [5] came to 5.4 µM. Also, the inhibition result in experiment [6] and in experiment [7] was “Active” in each case.
On to `O=C(O)c1ccccc1C(=O)Nc1ccc(Oc2ccc3ccccc3c2)c(Cl)c1`, for which, in [5], inhibition was half-maximal at 66 µM (IC50). The inhibition result in [1] and in [2] was “inactive” each time.
As for `Cc1ccc(NC(=O)c2cc(Cl)cc(Cl)c2O)cc1`, the inhibition entry in experiment [1] and in experiment [2] was “inactive” throughout. The same molecule came in with an inhibition in experiment [3] of 10%.
Turning to `O=C(Nc1ccc(Oc2ccc3ccccc3c2)c(F)c1)c1cc(Cl)cc(Cl)c1O`, the inhibition entry in experiment [1] and in experiment [2] was “inactive” in each case.
On to `Cc1ccc(Oc2ccc(NC(=O)c3cc(Cl)cc(Cl)c3O)cc2Cl)cc1`, for which the inhibition result in [1] and in experiment [2] was “inactive” throughout.
On to `O=C(Nc1ccc(Cl)cc1)c1cc(Cl)cc(Cl)c1O`, for which the inhibition result in experiment [6] was “Active”. In addition, the inhibition entry in experiment [1] and in experiment [2] was “inactive” in each case.
On to `Cc1cccc(NC(=O)c2cc(Cl)cc(Cl)c2O)c1`, for which the inhibition entry in experiment [1] and in experiment [2] was “inactive” in each case. For the same molecule, in [3], the inhibition is 10%.
Turning to `Cc1cc(NC(=O)c2cc(Cl)cc(Cl)c2O)ccc1Oc1ccc2ccccc2c1`, the inhibition result in [1] and in [2] was “inactive” each time.
On to `CN(C(=O)c1cc(Cl)cc(Cl)c1O)c1ccc(Oc2ccc3ccccc3c2)c(Cl)c1`, for which the inhibition entry in [1] and in experiment [2] was “inactive” in each case.
Consider `NC(=O)c1cc(Cl)cc(Cl)c1O`, for which the inhibition result in experiment [6] was “Active”. Also, the inhibition result in experiment [1] and in experiment [2] was “inactive” each time. In experiment [3], this molecule displayed an inhibition of less than 10%.
As for `O=C(Nc1cc(Cl)ccc1Oc1ccc2ccccc2c1Cl)c1cc(Cl)cc(Br)c1O`, the inhibition result in experiment [1] and in [2] was “inactive” in each case.
For the molecule `O=C(Nc1ccc(Oc2ccc3ccccc3c2)cc1)c1cc(Cl)cc(Cl)c1O`, the inhibition result in [1] and in experiment [2] was “inactive” throughout.
For the molecule `Oc1c(Cl)cc(Cl)cc1CNc1ccc(Oc2ccc3ccccc3c2)c(Cl)c1`, the inhibition entry in [4], in [1] and in experiment [2] was “inactive” in each case.
With `Cc1ccc(C(C)C)c(Br)c1Oc1ccc(Cl)cc1NC(=O)c1cc(Cl)cc(Br)c1O`, in [5], the IC50 turned out to be 78 µM. In addition, the inhibition entry in experiment [1] and in experiment [2] was “inactive” in each case.
For `O=C(Nc1ccc(Oc2ccc3ccccc3c2)c(Cl)c1)c1cc(Cl)cc(Cl)c1O`, in [5], the IC50 amounted to 120 µM. Further, the inhibition in experiment [6] came to 40%. Further, the inhibition result in experiment [1] and in [2] was “inactive” throughout. For the same molecule, the inhibition result in experiment [8], in [9] and in [10] was “Active” in each case.
As to `O=C(Nc1ccc(Oc2ccc3ccccc3c2)c(Cl)c1)c1ccccc1O`, the inhibition result in [1] and in [2] was “inactive” in each case.
With `O=C(Nc1ccc(Oc2ccc3ccccc3c2)c(Cl)c1)c1cc(Cl)cc(Cl)c1`, the inhibition result in experiment [4], in [1] and in experiment [2] was “inactive” each time. The inhibition result in experiment [6] was “Active”.
`Cc1ccccc1NC(=O)c1cc(Cl)cc(Cl)c1O`: the inhibition result in [1] and in [2] was “inactive” throughout. Also, the inhibition in experiment [3] was determined as 10%.
Turning to `O=C(Nc1ccc(Oc2ccc3ccccc3c2)c(Cl)c1)c1cccc(Cl)c1O`, the inhibition entry in experiment [1] and in experiment [2] was “inactive” in each case.
In the case of `Nc1ncnc2c1ncn2[C@@H]1O[C@H](CO[P@](=O)(O)O[P@@](=O)(O)OC[C@H]2NC[C@H](O)[C@@H]2O)[C@@H](O)[C@H]1O` [ADENOSINE DIPHOSPHATE (HYDROXYMETHYL)PYRROLIDINEDIOL], in experiment [5], the IC50 was more than 1000 µM.
Take `O=C(Nc1ccc(Oc2ccccc2)c(Cl)c1)c1cc(Cl)cc(Cl)c1O`: the inhibition entry in experiment [1] and in experiment [2] was “inactive” throughout.
In the case of `O=C(Nc1cccc(Cl)c1)c1cc(Cl)cc(Cl)c1O`, half-maximal inhibition in [5] (IC50) was put at 500 µM. The inhibition result in experiment [1] and in experiment [2] was “inactive” throughout.
`COc1c(Cl)cc(Cl)cc1C(=O)Nc1ccc(Oc2ccc3ccccc3c2)c(Cl)c1`: the inhibition result in experiment [4], in experiment [1] and in experiment [2] was “inactive” each time.
For `O=C(Nc1ccc(Oc2ccc3ccccc3c2)c(C(F)(F)F)c1)c1cc(Cl)cc(Cl)c1O`, the inhibition entry in experiment [1] and in experiment [2] was “inactive” in each case.
The molecule `O=C(Nc1ccc(Oc2cc3ccccc3cc2Br)c(Cl)c1)c1cc(Cl)cc(Cl)c1O` showed an IC50 in experiment [5] of 123 µM. Further, the Ratio IC50 in experiment [11] came to 15. For the same molecule, the inhibition entry in [1] and in experiment [2] was “inactive” each time.

Values taken from ChEMBL document CHEMBL1811898, “Discovery and structure-activity relationships of modified salicylanilides as cell permeable inhibitors of poly(ADP-ribose) glycohydrolase (PARG)” (J Med Chem, 2011).
